For data set [1], the system named is Human immunodeficiency virus 1. Briefly: Antiviral activity against HIV1 3B infected in human MT4 cells assessed as protection against virus-induced cytopathic effect incubated for 5 days by MTT assay. Type of data set: functional, organism-based. The settings on record: Human immunodeficiency virus 1, 3B, MT4, 120 h.
Data set [2] relates to Human immunodeficiency virus 1. Briefly: Antiviral activity against NNRTI-resistant HIV1 RES056 containing reverse transcriptase K103N+Y181C mutant infected in human MT4 cells assessed as protection against virus-induced cytopathic effect incubated for 5 days by MTT assay. Conditions: Human immunodeficiency virus 1, RES056, MT4, 120 h. The format is functional, organism-based.

The subject of data set [3] is Human immunodeficiency virus 1. Description: Antiviral activity against HIV1 containing reverse transcriptase L100I mutant infected in human MT4 cells assessed as protection against virus-induced cytopathic effect incubated for 5 days by MTT assay. Type of data set: functional, organism-based. Conditions: Human immunodeficiency virus 1, MT4, 120 h.
The test system of data set [4] is Human immunodeficiency virus 1. Description: Antiviral activity against HIV1 containing reverse transcriptase K103N mutant infected in human MT4 cells assessed as protection against virus-induced cytopathic effect incubated for 5 days by MTT assay. The format is functional, organism-based. Conditions: Human immunodeficiency virus 1, MT4, 120 h.
Data set [5] relates to Human immunodeficiency virus 1. Briefly: Antiviral activity against HIV1 containing reverse transcriptase Y181C mutant infected in human MT4 cells assessed as protection against virus-induced cytopathic effect incubated for 5 days by MTT assay. Type of data set: functional, organism-based. Conditions: Human immunodeficiency virus 1, MT4, 120 h.
The subject of data set [6] is Human immunodeficiency virus 1. Briefly: Antiviral activity against HIV1 containing reverse transcriptase Y188L mutant infected in human MT4 cells assessed as protection against virus-induced cytopathic effect incubated for 5 days by MTT assay. Conditions: Human immunodeficiency virus 1, MT4, 120 h. Type of data set: functional, organism-based.
Data set [7] has as its system Human immunodeficiency virus 1. Description: Antiviral activity against HIV1 containing reverse transcriptase E138K mutant infected in human MT4 cells assessed as protection against virus-induced cytopathic effect incubated for 5 days by MTT assay. The settings on record: Human immunodeficiency virus 1, MT4, 120 h. The format is functional, organism-based.
The subject of data set [8] is Human immunodeficiency virus 1. Description: Antiviral activity against HIV1 containing reverse transcriptase F227L+V106A mutant infected in human MT4 cells assessed as protection against virus-induced cytopathic effect incubated for 5 days by MTT assay. The format is functional, organism-based. Conditions: Human immunodeficiency virus 1, MT4, 120 h.
In the next data set the target is Cytochrome P450 2D6 (Homo sapiens, UniProt P10635). Briefly: Inhibition of CYP2D6 in human liver microsomes using dextromethorphan substrate in presence of NADPH incubated for 10 mins. Type of data set: ADME.
Data set [9] in a line: Toxicity in Kunming mouse assessed as induction of mortality at 2000 mg/kg, po administered as single dose measured during 7 days post dose. The format is organism-based. The settings on record: in vivo, 168 h. In a few lines:
(§1)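 Kunming mice received a single oral 2000 mg/kg dose and were followed for 7 days alongside an untreated control group. Mortality, poisoning symptoms and behaviour were recorded, and relative body-weight change was tracked.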

Data set [10] is described as follows: Toxicity in Kunming mouse assessed as induction of poisoning symptoms at 2000 mg/kg, po administered as single dose measured during 7 days post dose. The settings on record: in vivo, 168 h. The format is organism-based. The method in brief: as §1
A short description of data set [11]: Toxicity in Kunming mouse assessed as induction of abnormal behaviors at 2000 mg/kg, po administered as single dose measured during 7 days post dose. Conditions: in vivo, 168 h. Type of data set: organism-based. In a few lines: as §1
A short description of data set [12]: Toxicity in Kunming mouse assessed as induction of body weight changes at 2000 mg/kg, po administered as single dose measured during 7 days post dose. Conditions: in vivo, 168 h. Type of data set: organism-based. In a few lines:
as §1

Data set [13] can be described thus: Tmax in Wistar rat at 2 mg/kg, iv by LC-MS/MS analysis. Type of data set: ADME, organism-based. The settings on record: in vivo. In a few lines: (§2)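 Single dose, intravenous at 2 mg/kg or oral at 10 mg/kg, in Wistar rats and Kunming mice.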
Data set [14] in a line: Tmax in Wistar rat at 10 mg/kg, po by LC-MS/MS analysis. Type of data set: ADME, organism-based. The settings on record: in vivo. In a few lines:
as §2

The nature of data set [15]: Tmax in Kunming mouse at 2 mg/kg, iv by LC-MS/MS analysis. The format is ADME, organism-based. The settings on record: in vivo. In a few lines: as §2
Data set [16] can be described thus: Tmax in Kunming mouse at 10 mg/kg, po by LC-MS/MS analysis. Type of data set: ADME, organism-based. The settings on record: in vivo. The method in brief:
as §2

SMILES strings stand for the structures. pEC50, pIC50: −log10 of the molar value. Where only a bound is given, the exact number is not on record here.

Cytochrome P450 2D6, sequence (P10635 whole entry): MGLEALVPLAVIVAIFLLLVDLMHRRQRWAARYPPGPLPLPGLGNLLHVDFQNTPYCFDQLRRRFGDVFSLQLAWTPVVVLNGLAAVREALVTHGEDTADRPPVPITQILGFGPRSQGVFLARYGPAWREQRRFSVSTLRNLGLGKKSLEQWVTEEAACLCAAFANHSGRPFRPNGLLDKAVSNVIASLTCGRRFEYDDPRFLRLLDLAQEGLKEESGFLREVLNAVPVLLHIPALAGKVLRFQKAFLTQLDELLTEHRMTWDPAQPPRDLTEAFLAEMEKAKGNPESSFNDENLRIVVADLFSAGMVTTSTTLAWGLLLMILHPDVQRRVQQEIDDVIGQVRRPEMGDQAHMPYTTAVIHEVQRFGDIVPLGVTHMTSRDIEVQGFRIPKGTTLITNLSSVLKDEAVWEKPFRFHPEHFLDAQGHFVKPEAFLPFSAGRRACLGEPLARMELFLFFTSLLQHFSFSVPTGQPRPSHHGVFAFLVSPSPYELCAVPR

`Cc1cc(C#N)cc(C)c1Oc1nc(Nc2ccc(C#N)c(F)c2)nc2c1CCC2`: the pEC50 in [1] is 7.42; in data set [2] it was 6.02.
On to `Cc1cc(C#N)cc(C)c1Oc1cc(Cl)nc(Nc2ccc(C#N)c(F)c2)n1`, for which the pEC50 in [1] was 7.31; in data set [2], 6.05.
As for `Cc1cc(/C=C/C#N)cc(C)c1Oc1nc(Nc2ccc(C#N)c(F)c2)nc2ccsc12`, the pEC50 is 8.07 in data set [1]; 7.67 in [2]; greater than 8.44 in [3]; greater than 8.44 in [4]; 8.07 in [5]; 8.09 in data set [6]. Moreover, the pEC50 in data set [7] and in data set [8] was 8.03 in each case. For the same compound, the pIC50 on Cytochrome P450 2D6 was less than 4.30. Further, the Activity entry in data set [9], in data set [10], in data set [11] and in data set [12] was “Non-Toxic” each time. The Tmax in data set [13] was 1.98 min; in data set [14], 30 min; in data set [15], 1.98 min; in [16] it was 60 min.
For the compound `Cc1cc(C#N)cc(C)c1Oc1nc(Nc2ccc(C#N)cc2C(F)(F)F)nc2sccc12`, the pEC50 in data set [1] is 5.89.
Still for that read-out and setting: the result for `Cc1cc(C#N)cc(C)c1Oc1nc(Nc2ccc(C#N)c(C(F)(F)F)c2)nc2sccc12` reads 7.35.
With `Cc1cc(C#N)cc(C)c1Oc1nc(Nc2ccc(C#N)c(F)c2)nc2sccc12`, the pEC50 in data set [1] was 8.00; in [2] it was 6.92.
Take `Cc1cc(C#N)cc(C)c1Oc1nc(Nc2ccc(C#N)c(C(F)(F)F)c2)nc2ccsc12`: in [1], the pEC50 is 7.53.
With `Cc1cc(/C=C/C#N)cc(C)c1Oc1nc(Nc2ccc(C#N)cc2F)nc2sccc12`, the negative logarithm of the EC50 (pEC50) in data set [1] is 8.15; in data set [2] it was 6.33.
On to `Cc1cc(/C=C/C#N)cc(C)c1Oc1nc(Nc2ccc(C#N)c(C(F)(F)F)c2)nc2sccc12`, for which the pEC50 is 7.45 in data set [1] and 6.85 in [2].
The like results for `Cc1cc(/C=C/C#N)cc(C)c1Oc1nc(Nc2ccc(C#N)c(F)c2F)nc2ccsc12` were, in that order, 8.05 and 5.96.
For the compound `Cc1cc(/C=C/C#N)cc(C)c1Oc1nc(Nc2ccc(C#N)c(F)c2)nc2sccc12`, the pEC50 in [1] was 8.12; in data set [2], 7.48; in data set [3], 8.26; in data set [4] it was 8.13; in [5], 7.58; in data set [6], 7.45. The values for the negative logarithm of the EC50 (pEC50) in [7] and in [8] were 7.53 and 7.48, respectively.
`Cc1cc(C#N)cc(C)c1Oc1nc(Nc2ccc(C#N)c(F)c2F)nc2sccc12`: the pEC50 in data set [1] was 7.39.
In the case of `Cc1cc(/C=C/C#N)cc(C)c1Oc1nc(Nc2ccc(C#N)cc2C(F)(F)F)nc2sccc12`, in data set [1], the negative-log EC50 (pEC50) was 6.78.
With `Cc1cc(/C=C/C#N)cc(C)c1Oc1nc(Nc2ccc(C#N)cc2F)nc2ccsc12`, the figures for the pEC50 in data set [1] and in [2] were 8.20 and 6.25, respectively.
Turning to `Cc1cc(C#N)cc(C)c1Oc1nc(Nc2ccc(C#N)c(F)c2)nc2cccc(F)c12`, the results for the negative logarithm of the EC50 (pEC50) in data set [1] and in data set [2] were 7.91 and 6.74, respectively.
Take `Cc1cc(C#N)cc(C)c1Oc1nc(Nc2ccc(C#N)cc2)nc(N)c1Br` [ETRAVIRINE]: the negative logarithm of the EC50 (pEC50) in [1] is 8.50 to 8.59; in data set [2], 7.42 to 7.49.
Turning to `Cc1cc(C#N)cc(C)c1Oc1ccnc(Nc2ccc(C#N)c(F)c2)n1`, the negative logarithm of the EC50 (pEC50) in data set [1] is 8.20; in data set [2], 6.41.
With `Cc1cc(C#N)cc(C)c1Oc1nc(Nc2ccc(C#N)c(F)c2)nc2c1CSC2`, the pEC50 was 7.68 in [1] and 6.21 in data set [2].
With `Cc1cc(/C=C/C#N)cc(C)c1Oc1nc(Nc2ccc(C#N)c(F)c2F)nc2sccc12`, the pEC50 in data set [1] is 7.73; in data set [2] it was 5.63.
As to `Cc1cc(C#N)cc(C)c1Oc1nc(Nc2ccc(C#N)c(F)c2)nc2ccccc12`, the negative logarithm of the EC50 (pEC50) in data set [1] was 8.09; in data set [2], 6.83.
In the case of `Cc1cc(/C=C/C#N)cc(C)c1Oc1nc(Nc2ccc(C#N)cc2C(F)(F)F)nc2ccsc12`, the pEC50 in [1] is 7.61; in data set [2] it was 7.32.
With `Cc1cc(C#N)cc(C)c1Oc1nc(Nc2ccc(C#N)cc2F)nc2sccc12`, in data set [1], the negative-log EC50 (pEC50) is 7.62.
`Cc1cc(C#N)cc(C)c1Oc1nc(Nc2ccc(C#N)cc2C(F)(F)F)nc2ccsc12`: the negative-log EC50 (pEC50) in data set [1] was 6.05.
With `Cc1cc(C#N)cc(C)c1Oc1nc(Nc2ccc(C#N)c(F)c2)nc2c1SCC2`, the pEC50 in data set [1] was 8.20; in [2], 6.97.
For `Cc1cc(C#N)cc(C)c1Oc1nc(Nc2ccc(C#N)c(F)c2)nc2ncsc12`, the pEC50 was 8.52 in data set [1] and 6.88 in data set [2].
For `Cc1cc(C#N)cc(C)c1Oc1nc(Nc2ccc(C#N)c(F)c2)nc2cc[nH]c12`, in that order: 8.54 and 7.53.
The like results for `Cc1cc(C#N)cc(C)c1Oc1nc(Nc2ccc(C#N)c(F)c2)nc2ccsc12` were, in that order, 8.17 and 7.30.
Regarding `O=C1Nc2ccc(Cl)cc2[C@@](C#CC2CC2)(C(F)(F)F)O1` [EFAVIRENZ], the pEC50 in data set [1] is 8.60 to 8.64; in [2], 6.59 to 6.73.
On to `Cc1cc(C#N)cc(C)c1Oc1nc(Nc2ccc(C#N)c(F)c2)nc2scnc12`, for which the pEC50 in data set [1] is 8.43; in [2], 6.79.
Turning to `Cc1cc(C#N)cc(C)c1Oc1nc(Nc2ccc(C#N)c(F)c2)nc2c1CCCC2`, the pEC50 in data set [1] is 7.95; in data set [2], 6.74.
On to `Cc1cc(C#N)cc(C)c1Oc1nc(Nc2ccc(C#N)c(F)c2F)nc2ccsc12`, for which the pEC50 in data set [1] is 6.65.
Consider `Cc1cc(/C=C/C#N)cc(C)c1Oc1nc(Nc2ccc(C#N)c(C(F)(F)F)c2)nc2ccsc12`, for which, in [1], the pEC50 was 6.84.
`Cc1cc(C#N)cc(C)c1Oc1nc(Nc2ccc(C#N)c(F)c2)nc2c1COC2`: the negative-log EC50 (pEC50) in [1] was 8.52; in data set [2] it was 6.56.
`Cc1cc(C#N)cc(C)c1Oc1nc(Nc2ccc(C#N)cc2F)nc2ccsc12`: the pEC50 in [1] is 7.52.

The values are drawn from ChEMBL document CHEMBL4376885 (J Med Chem, 2020).
